Reference: ChEMBL document CHEMBL2321795, “Solubility-driven optimization of (pyridin-3-yl) benzoxazinyl-oxazolidinones leading to a promising antibacterial agent” (J Med Chem, 2013)
pIC50: −log10 of the molar value. Values after ≈ are worked out from the molar mass of the structure shown.

Legend:
Staphylococcus aureus [1] = assay: Antibacterial activity against methicillin-resistant Staphylococcus aureus after 16 hrs by NCCLS agar dilution method; type: functional
Outline: (§1)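 Agar dilution MIC. Stocks were 320 μg/mL in 50% aqueous DMSO, 2-fold serially diluted in sterile water, then diluted 10-fold into Mueller–Hinton agar to give 16–0.03125 μg/mL final. Organisms were grown in MH broth at 35 °C for 8 h and adjusted to 0.5 McFarland. They were spotted onto drug-containing plates with a multipoint inoculator and incubated at 35 °C for 16 h. Linezolid was the positive control.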

Staphylococcus aureus [2] = assay: Antibacterial activity against methicillin-sensitive Staphylococcus aureus after 16 hrs by NCCLS agar dilution method; type: functional; outline: as §1
Enterococcus faecium = assay: Antibacterial activity against linezolid-resistant Enterococcus faecium after 16 hrs by NCCLS agar dilution method; type: functional; outline: as §1
Staphylococcus aureus [3] = assay: Antibacterial activity against methicillin-sensitive Staphylococcus aureus ATCC 19636 infected in iv dosed systemic infection mouse model administered 1 hr post infection measured after 48 hrs; type: functional; conditions: ATCC 19636, iv
Outline: (§2)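 Female ICR mice weighing 20–22 g, six per group, received 0.5 mL of 10⁷–10⁸ CFU/mL S. aureus intraperitoneally as a lethal systemic challenge. Dosing was oral or intravenous 1 h post-infection at 2.5, 5, 10 and 20 mg/kg, with linezolid as comparator.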

Staphylococcus aureus [4] = assay: Antibacterial activity against linezolid-resistant Staphylococcus aureus after 16 hrs by NCCLS agar dilution method; type: functional; outline: as §1
[5] = system: Staphylococcus epidermidis; assay: Antibacterial activity against linezolid-resistant Staphylococcus epidermidis after 16 hrs by NCCLS agar dilution method; type: functional; outline: as §1
Staphylococcus aureus [6] = assay: Antibacterial activity against methicillin-sensitive Staphylococcus aureus ATCC 19636 infected in po dosed systemic infection mouse model administered 1 hr post infection measured after 48 hrs; type: functional; conditions: ATCC 19636, po; outline: as §2
[7] = system: Staphylococcus epidermidis; assay: Antibacterial activity against methicillin-sensitive Staphylococcus epidermidis after 16 hrs by NCCLS agar dilution method; type: functional; outline: as §1
Staphylococcus aureus [8] = assay: Antibacterial activity against Staphylococcus aureus ATCC 29213 after 16 hrs by NCCLS agar dilution method; type: functional; conditions: ATCC 29213, 16 h; outline: as §1
[9] = system: Staphylococcus epidermidis; assay: Antibacterial activity against methicillin-resistant Staphylococcus epidermidis after 16 hrs by NCCLS agar dilution method; type: functional; outline: as §1
Enterococcus faecalis [10] = assay: Antibacterial activity against Enterococcus faecalis after 16 hrs by NCCLS agar dilution method; type: functional
Outline: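 Agar dilution MIC per NCCLS, 6 E. faecalis strains. Stock was 320 μg/mL in 50% water/DMSO, serially 2-fold diluted in sterile water, then 10-fold into Mueller–Hinton agar to give 16–0.03125 μg/mL final. Inocula came from MH broth cultures grown 8 h at 35 °C, adjusted to 0.5 McFarland and spotted by multipoint inoculator. Plates were read after 16 h at 35 °C.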

Enterococcus faecalis [11] = assay: Antibacterial activity against linezolid-resistant Enterococcus faecalis after 16 hrs by NCCLS agar dilution method; type: functional; outline: as §1
Streptococcus pneumoniae = assay: Antibacterial activity against penicillin-resistant Streptococcus pneumoniae after 16 hrs by NCCLS agar dilution method; type: functional; outline: as §1
[12] = AUC in Sprague-Dawley rat at 10 mg/kg, po by LC-MS analysis; type: ADME, organism-based, Plasma; set-up: dose 10 mg/kg, route oral; conditions: Sprague-Dawley, plasma
Outline: (§3)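 Rats were dosed orally or by intravenous injection. For prodrugs, all parameters were based on the active parent antibacterial detected in plasma, and each prodrug dose was also given as an equivalent parent dose. Parameters were Cmax, Tmax, elimination T1/2, AUC from the concentration–time curve, clearance and oral bioavailability F.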

[13] = Tmax in Sprague-Dawley rat at 10 mg/kg, po by LC-MS analysis; type: ADME, organism-based; set-up: dose 10 mg/kg, route oral; conditions: in vivo; outline: as §3
[14] = Cmax in Sprague-Dawley rat at 10 mg/kg, po by LC-MS analysis; type: ADME, organism-based; set-up: dose 10 mg/kg, route oral; conditions: in vivo; outline: as §3
[15] = Elimination half life in Sprague-Dawley rat at 10 mg/kg, po by LC-MS analysis; type: ADME, organism-based; set-up: dose 10 mg/kg, route oral; conditions: in vivo, read-out: beta t1/2 (converted); outline: as §3
[16] = AUC in Sprague-Dawley rat at 10 mg/kg, iv by LC-MS analysis; type: ADME, organism-based; set-up: dose 10 mg/kg, route intravenous; conditions: plasma
Outline: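 Rats dosed orally or by intravenous injection. AUC is the area under the plasma concentration–time curve. For the prodrug entries, all PK values were based on the amount of the active parent antibacterial detected, not the administered prodrug.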

[17] = Elimination half life in Sprague-Dawley rat at 10 mg/kg, iv by LC-MS analysis; type: ADME, organism-based; set-up: dose 10 mg/kg, route intravenous; conditions: in vivo, read-out: beta t1/2 (converted); outline: as §3
[18] = Oral bioavailability in Sprague-Dawley rat at 10 mg/kg; type: ADME, organism-based; conditions: Sprague-Dawley, in vivo; outline: as §3
[19] = Clearance in Sprague-Dawley rat at 10 mg/kg, iv by LC-MS analysis; type: ADME, organism-based; set-up: dose 10 mg/kg, route intravenous; conditions: in vivo; outline: as §3
[20] = target: Voltage-gated inwardly rectifying potassium channel KCNH2 (Homo sapiens, UniProt Q12809)
hERG (KCNH2) = hERG (KCNH2) (Homo sapiens, UniProt Q12809); assay: Inhibition of human ERG at 30 uM relative to control
[21] = Cmax in Sprague-Dawley rat at 50 mg/kg, po by LC-MS analysis; type: ADME, organism-based; set-up: dose 50 mg/kg, route oral; conditions: in vivo; outline: as §3
[22] = Tmax in Sprague-Dawley rat at 50 mg/kg, po by LC-MS analysis; type: ADME, organism-based; set-up: dose 50 mg/kg, route oral; conditions: in vivo; outline: as §3
[23] = Elimination half life in Sprague-Dawley rat at 50 mg/kg, po by LC-MS analysis; type: ADME, organism-based; set-up: dose 50 mg/kg, route oral; conditions: in vivo, read-out: beta t1/2 (converted); outline: as §3
[24] = AUC in Sprague-Dawley rat at 50 mg/kg, po by LC-MS analysis; type: ADME, organism-based; set-up: dose 50 mg/kg, route oral; conditions: plasma; outline: as §3

hERG (KCNH2), sequence (Q12809 whole entry): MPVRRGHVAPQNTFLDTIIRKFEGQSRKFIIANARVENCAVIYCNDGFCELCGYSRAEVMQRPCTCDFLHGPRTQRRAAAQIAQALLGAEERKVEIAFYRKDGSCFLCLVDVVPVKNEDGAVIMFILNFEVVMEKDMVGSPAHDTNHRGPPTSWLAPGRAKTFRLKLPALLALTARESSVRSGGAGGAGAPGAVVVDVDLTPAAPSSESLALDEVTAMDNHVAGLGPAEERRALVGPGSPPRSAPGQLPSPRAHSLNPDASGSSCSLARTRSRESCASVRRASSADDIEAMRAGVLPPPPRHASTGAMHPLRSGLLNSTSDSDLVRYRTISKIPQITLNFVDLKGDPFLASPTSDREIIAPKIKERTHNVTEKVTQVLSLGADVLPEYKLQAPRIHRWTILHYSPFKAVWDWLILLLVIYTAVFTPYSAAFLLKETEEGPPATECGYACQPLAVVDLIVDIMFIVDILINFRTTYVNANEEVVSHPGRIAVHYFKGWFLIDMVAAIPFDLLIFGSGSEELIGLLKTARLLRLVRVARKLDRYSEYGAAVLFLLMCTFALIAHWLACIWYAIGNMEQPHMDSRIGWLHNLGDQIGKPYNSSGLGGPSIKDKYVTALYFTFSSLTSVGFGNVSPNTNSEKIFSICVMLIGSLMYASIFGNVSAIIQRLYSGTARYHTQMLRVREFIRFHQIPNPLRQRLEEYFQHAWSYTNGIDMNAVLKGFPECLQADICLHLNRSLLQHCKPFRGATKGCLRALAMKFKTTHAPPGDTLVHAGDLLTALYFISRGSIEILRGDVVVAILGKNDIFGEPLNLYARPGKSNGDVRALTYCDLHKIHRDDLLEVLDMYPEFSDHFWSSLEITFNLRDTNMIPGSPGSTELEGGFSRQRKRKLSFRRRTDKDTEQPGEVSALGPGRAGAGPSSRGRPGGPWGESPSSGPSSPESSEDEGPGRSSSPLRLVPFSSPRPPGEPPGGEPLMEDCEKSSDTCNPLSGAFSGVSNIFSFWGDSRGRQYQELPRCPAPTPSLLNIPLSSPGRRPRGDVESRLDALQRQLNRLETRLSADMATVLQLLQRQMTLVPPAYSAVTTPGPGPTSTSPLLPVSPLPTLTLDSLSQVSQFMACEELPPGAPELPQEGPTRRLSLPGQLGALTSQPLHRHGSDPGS
Voltage-gated inwardly rectifying potassium channel KCNH2, sequence (Q12809 whole entry): as above

| Compound | MIC (Staphylococcus aureus [1]) [µg/mL] | MIC (Staphylococcus aureus [2]) [µg/mL] | MIC (Enterococcus faecium) [µg/mL] | MIC (Staphylococcus aureus [4]) [µg/mL] | MIC [5] [µg/mL] | MIC [7] [µg/mL] | MIC (Staphylococcus aureus [8]) [µg/mL] | MIC [9] [µg/mL] | MIC (Enterococcus faecalis [10]) [µg/mL] | MIC (Enterococcus faecalis [11]) [µg/mL] | MIC (Streptococcus pneumoniae) [µg/mL] | other results |
| --- | --- | --- | --- | --- | --- | --- | --- | --- | --- | --- | --- | --- |
| CC(=O)NC[C@H]1CN(c2ccc(N3CCOCC3)c(F)c2)C(=O)O1 [LINEZOLID] | 1 (≈ 2.96 µM) | 1 (≈ 2.96 µM) | 16 (≈ 47.4 µM) | > 8 | 8 (≈ 23.7 µM) | 1 (≈ 2.96 µM) | 1 (≈ 2.96 µM) | 2 (≈ 5.93 µM) |  |  |  | ED50 (Staphylococcus aureus [3]): 7.07 mg/kg; ED50 (Staphylococcus aureus [6]): 8.28 mg/kg |
| O=C1OCCN1c1ccc(-c2ccc3c(c2)OC[C@H]2[C@H](CO)OC(=O)N32)cn1 | 0.5 (≈ 1.3 µM) | 0.5 (≈ 1.3 µM) | 4 (≈ 10.4 µM) | 16 (≈ 41.7 µM) | 2 (≈ 5.22 µM) | 0.5 (≈ 1.3 µM) | 0.5 (≈ 1.3 µM) | 0.5 (≈ 1.3 µM) | 1 (≈ 2.61 µM) | 4 (≈ 10.4 µM) | 0.5 (≈ 1.3 µM) |  |
| CN1C[C@@H](c2ccc(-c3ccc4c(c3)OC[C@H]3[C@H](COP(=O)(O)O)OC(=O)N43)cn2)OC1=O.N=C(N)NCCC[C@H](N)C(=O)O.N=C(N)NCCC[C@H](N)C(=O)O |  |  |  |  |  |  |  |  |  |  |  | AUC [12]: 523 ng·h/mL; Tmax [13]: 0.38 h; Cmax [14]: 170 ng/mL; half-life [15]: 3.88 h; AUC [16]: 1440 ng·h/mL; half-life [17]: 9.43 h; bioavailability [18]: 34.8%; clearance [19]: 56.2 mL/min/kg |
| CC(=O)NC[C@@H]1OC(=O)N2c3ccc(-c4ccc(C#N)nc4)cc3OC[C@@H]12 |  |  |  |  |  |  |  |  |  |  |  | pIC50 [20]: 5.56 |
| O=C1O[C@@H](CO)[C@@H]2COc3cc(-c4ccc(Cn5cncn5)nc4)ccc3N12 | 0.5 (≈ 1.32 µM) | 0.5 (≈ 1.32 µM) | 8 (≈ 21.1 µM) | 16 (≈ 42.2 µM) | 8 (≈ 21.1 µM) | 0.5 (≈ 1.32 µM) | 1 (≈ 2.64 µM) | 0.5 (≈ 1.32 µM) | 1 (≈ 2.64 µM) | 8 (≈ 21.1 µM) | 0.5 (≈ 1.32 µM) |  |
| C[C@@H](O)C(=O)c1ccc(-c2ccc3c(c2)OC[C@H]2[C@H](CO)OC(=O)N32)cn1 | 0.125 (≈ 0.338 µM) | 0.25 (≈ 0.675 µM) | 4 (≈ 10.8 µM) | 8 (≈ 21.6 µM) | 4 (≈ 10.8 µM) | 0.125 (≈ 0.338 µM) | 0.25 (≈ 0.675 µM) | 0.125 (≈ 0.338 µM) | 1 (≈ 2.7 µM) | 4 (≈ 10.8 µM) | 0.25 (≈ 0.675 µM) | inhibition at 30 µM (hERG (KCNH2)): 18.4% |
| N#Cc1ccc(-c2ccc3c(c2)OC[C@H]2[C@H](CO)OC(=O)N32)cn1 | 0.25 (≈ 0.773 µM) | 0.25 (≈ 0.773 µM) | 2 (≈ 6.19 µM) | 4 (≈ 12.4 µM) | 4 (≈ 12.4 µM) | 0.25 (≈ 0.773 µM) | 0.25 (≈ 0.773 µM) | 0.125 (≈ 0.387 µM) | 1 (≈ 3.09 µM) | 2 (≈ 6.19 µM) | 0.25 (≈ 0.773 µM) | Cmax [21]: 3020 ng/mL; Tmax [22]: 4.5 h; half-life [23]: 4.69 h; AUC [24]: 33400 ng·h/mL |
| O=C1O[C@@H](CO)[C@@H]2COc3cc(-c4ccc(C(O)CO)nc4)ccc3N12 (some centres undefined) | 0.5 (≈ 1.4 µM) | 0.5 (≈ 1.4 µM) | 4 (≈ 11.2 µM) | 16 (≈ 44.6 µM) | 8 (≈ 22.3 µM) | 0.5 (≈ 1.4 µM) | 0.5 (≈ 1.4 µM) | 0.5 (≈ 1.4 µM) | 1 (≈ 2.79 µM) | 4 (≈ 11.2 µM) | 0.5 (≈ 1.4 µM) |  |
